Experimental data reported in PMC4475435 (Clinical therapeutics, 2015).
Read-outs that look alike come from different tables or passages of the source. Marks after values point to notes of the source that are not given here.

Legend:
[1] = weight used: Weight, cited from earlier work
[2] = cited from earlier work
[3] = Population-based PK model; type: in vivo, human
How it was run: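 Matched case-control: overweight/obese children (≥85th percentile, CDC charts) vs normal-weight controls matched on age (±1 y), SCr (±0.4 mg/dL), nephrotoxic co-medication and ICU stay; 389 serum levels, mostly drawn after third dose, with full dosing history. One-compartment first-order model, FOCE with interaction; age and SCr on CL; weight on Vd, weight^0.75 on CL; MAP Bayesian POSTHOC individual estimates; 1000-replicate bootstrap 95% CIs.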

[4] = 18 overweight children, age 5, 0.5–18 y
[5] = 4 normal-weight adults (Weight <115% IW), 25–30 y, weight used: Weight, SD
[6] = 6 morbidly obese adults (Weight >190% IW), 27–37 y, weight used: Weight, SD
[7] = 6 morbidly obese adults, 27–37 y, weight used: IW, SD
[8] = 24 morbidly obese adults (Weight >190% IW), 41 (7) y, weight used: Weight, SD
[9] = 24 morbidly obese adults, weight used: IW, SD
[10] = 24 normal-weight adults, weight used: IW, SD
[11] = bootstrap analysis of 1000 replicates
[12] = obese and overweight children compared with those with normal weight
[13] = overweight/obese cases versus normal-weight controls, 87 matched pairs

## CN[C@H](CC(C)C)C(=O)N[C@H]1C(=O)N[C@@H](CC(N)=O)C(=O)N[C@H]2C(=O)N[C@H]3C(=O)N[C@H](C(=O)N[C@H](C(=O)O)c4cc(O)cc(O)c4-c4cc3ccc4O)[C@H](O)c3ccc(c(Cl)c3)Oc3cc2cc(c3O[C@@H]2O[C@H](CO)[C@@H](O)[C@H](O)[C@H]2O[C@H]2C[C@](C)(N)[C@H](O)[C@H](C)O2)Oc2ccc(cc2Cl)[C@H]1O [vancomycin]
[1]; 13 underweight children
  Clearance, Mean (SD) or Median (Range): 0.18 (0.09) L/kg/h
  Vd, Mean (SD) or Median (Range): 0.97 (0.54) L/kg
[1]; [4]
  Clearance, Mean (SD) or Median (Range): 0.16 (0.05) L/kg/h
  Vd, Mean (SD) or Median (Range): 0.81 (0.37) L/kg
[1]; 31 normal-weight children
  Clearance, Mean (SD) or Median (Range): 0.2 (0.08) L/kg/h
  Vd, Mean (SD) or Median (Range): 1 (0.35) L/kg
[2]; [5]
  Clearance, Mean (SD) or Median (Range): 0.065 (0.004) L/kg/h
  Vd, Mean (SD) or Median (Range): 0.39 (0.06) L/kg
[2]; [6]
  Clearance, Mean (SD) or Median (Range): 0.066 (0.01) L/kg/h
  Vd, Mean (SD) or Median (Range): 0.26 (0.03) L/kg
[2]; [7]
  Clearance, Mean (SD) or Median (Range): 0.174 (0.04) L/kg/h
  Vd, Mean (SD) or Median (Range): 0.68 (0.07) L/kg
[2]; [8]
  Clearance, Mean (SD) or Median (Range): 0.072 (0.012) L/kg/h
  Vd, Mean (SD) or Median (Range): 0.32 (0.05) L/kg
[2]; [9]
  Clearance, Mean (SD) or Median (Range): 0.186 (0.042) L/kg/h
  Vd, Mean (SD) or Median (Range): 0.83 (0.08) L/kg
[2]; [10]
  Clearance, Mean (SD) or Median (Range): 0.06 (0.024) L/kg/h
  Vd, Mean (SD) or Median (Range): 0.64 (0.26) L/kg
[2]; 37 underweight adults (Weight <80% IW), weight used: IW, 95% CI 0.55–0.68
  Vd, Mean (SD) or Median (Range): 0.62 (0.55–0.68 ^‡) L/kg
[2]; 107 obese adults (Weight >120% LBM), weight used: Weight, range of means
  Clearance, Mean (SD) or Median (Range): 0.0366–0.051 ^† L/kg/h
[2]; 108 obese adults (Weight >130% IW), weight used: IW, 95% CI 0.82–0.97
  Vd, Mean (SD) or Median (Range): 0.89 (0.82–0.97 ^‡) L/kg
[2]; 108 obese adults (Weight >130% IW), weight used: Weight, 95% CI 0.52–0.59
  Vd, Mean (SD) or Median (Range): 0.56 (0.52–0.59 ^‡) L/kg
[3]; [11]
  θ1, Median Bootstrap Estimate (95% CI): 0.572 (0.514–0.632)
  θ2, Median Bootstrap Estimate (95% CI): 0.285 (0.268–0.304)
  θ3, Median Bootstrap Estimate (95% CI): 0.291 (0.165–0.395)
  θ4, Median Bootstrap Estimate (95% CI): 0.742 (0.194–1.263)
[3]; final population PK model, 174 participants, 389 concentrations
  θ1, population estimate: Vd (L) = θ1 × Weight (kg): 0.574
[3]; [12]
  decrease of weight-adjusted CL: 10.8%
  decrease of weight-adjusted Vd: 2.2%
[3]; [13]
  mean CL, based on weight, for cases lower than controls by: 0.233 mL/min/kg
  mean Vd, based on weight, for cases lower than controls by: 0.012 L/kg
